The target of test [1] is Hepatocyte growth factor receptor (Homo sapiens, UniProt P08581). In words: Inhibition of c-Met (unknown origin) using poly (Glu, Tyr) 4:1 after 30 mins by HTRF assay. Background: In TR-FRET formats the signal depends on donor and acceptor labels being close together.
Test [2] in a line: Cytotoxicity against human MKN45 cells after 72 hrs by MTT assay. To be noted: MKN-45, 72 h.
A short description of test [3]: Cytotoxicity against human U87MG cells after 72 hrs by MTT assay. It counts as functional, cell-based, U-87MG ATCC. As to conditions: U-87 MG. In a few lines: (§1)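 Cells were grown in MEM with 10% FBS and seeded at about 4×10^3 cells per well, then held 24 h at 37 °C in 5% CO2. Compounds were added and the cells cultured 72 h. MTT was added to 5 µg/mL final for 4 h at 37 °C, and the formazan was dissolved in DMSO. IC50 is the mean of three determinations.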
(In general: Tetrazolium dyes change colour on reduction, which living cells bring about.)

The next test deals with A549. In words: Cytotoxicity against human A549 cells after 72 hrs by MTT assay. It counts as functional, cell-based. As to conditions: A549, 72 h. The procedure, abridged:
as §1

Another test relates to HT-29. The test is described as follows: Cytotoxicity against human HT-29 cells after 72 hrs by MTT assay. To be noted: HT-29, 72 h.
Test [4] is described as follows: Cytotoxicity against human H460 cells after 72 hrs by MTT assay. To be noted: NCI-H460, 72 h.

This is an account of results in ChEMBL document CHEMBL3112515, “Discovery of novel 6,7-disubstituted-4-phenoxyquinoline derivatives bearing 5-(aminomethylene)pyrimidine-2,4,6-trione moiety as c-Met kinase inhibitors” (Bioorg Med Chem, 2014).

Consider `COc1cc2c(Oc3ccc(N/C=C4\C(=O)NC(=O)N(c5ccc(F)c(Cl)c5)C4=O)cc3F)ccnc2cc1OCCCN1CCCC1`, for which the IC50 – broadly, the point on the concentration scale where inhibition reaches its midpoint – in test [1] was found to be 2.38 nM; in test [2], 72 nM; in test [3] it was 680 nM; in the test on A549 it was 190 nM; with HT-29 it was 190 nM; in test [4], 54 nM.
`COc1cc2c(Oc3ccc(N/C=C4\C(=O)NC(=O)N(c5ccccc5C(F)(F)F)C4=O)cc3F)ccnc2cc1OCCCN1CCCC1`: the IC50 in test [1] is 7.51 nM; in test [2], 1400 nM; in the test with HT-29, 370 nM; in test [4], 360 nM.
On to `COc1cc(N2C(=O)NC(=O)/C(=C\Nc3ccc(Oc4ccnc5cc(OCCCN6CCCC6)c(OC)cc45)c(F)c3)C2=O)c(OC)cc1Cl`, for which the IC50 in test [1] is 16.8 nM; in test [2] it was 350 nM; in test [3], 2800 nM; in the test with A549, 380 nM; with HT-29 it was 9400 nM; in test [4] it was 710 nM.
For the molecule `COc1cc2c(Oc3ccc(N/C=C4\C(=O)NC(=O)N(c5ccccc5)C4=O)cc3F)ccnc2cc1OCCCN1CCOCC1`, the IC50 was 4.57 nM in test [1]; 310 nM in test [2]; 4800 nM in test [3]; 930 nM with A549; 350 nM in the test with HT-29; 260 nM in test [4].
For `COc1cc2c(Oc3ccc(N/C=C4\C(=O)NC(=O)N(c5ccc(C)cc5)C4=O)cc3F)ccnc2cc1OCCCN1CCOCC1`, the IC50 in test [1] turned out to be 2.16 nM; in test [2], 210 nM; in test [3], 8500 nM; with A549, 110 nM; with HT-29, 180 nM; in test [4], 61 nM.
For the molecule `COc1cc2c(Oc3ccc(N/C=C4\C(=O)NC(=O)N(c5c(C)cccc5C)C4=O)cc3F)ccnc2cc1OCCCN1CCOCC1`, the IC50 in test [1] was 3.03 nM; in test [2], 5500 nM; in test [3], 7100 nM; in the test with A549, 2200 nM; in the test on HT-29 it was 140 nM; in test [4] it was 85 nM.
Consider `COc1cc2c(Oc3ccc(N/C=C4\C(=O)NC(=O)N(c5ccc(F)cc5)C4=O)cc3F)ccnc2cc1OCCCN1CCOCC1`, for which the IC50 in test [1] was 3.58 nM; in test [2], 740 nM; in the test on HT-29 it was 240 nM; in test [4], 120 nM.
Regarding `COc1cc2c(Oc3ccc(N/C=C4\C(=O)NC(=O)N(c5ccc(F)cc5F)C4=O)cc3F)ccnc2cc1OCCCN1CCOCC1`, the IC50 in test [1] is 12.4 nM; in test [2] it was 780 nM; in the test with HT-29 it was 560 nM; in test [4] it was 850 nM.
As to `COc1cc2c(Oc3ccc(N/C=C4\C(=O)NC(=O)N(c5ccc(F)c(Cl)c5)C4=O)cc3F)ccnc2cc1OCCCN1CCOCC1`, the half-maximal inhibitory concentration (IC50) in test [1] was 5.14 nM; in test [2], 110 nM; in test [3], 580 nM; in the test on A549, 270 nM; in the test on HT-29, 280 nM; in test [4] it was 120 nM.
`COc1cc2c(Oc3ccc(N/C=C4\C(=O)NC(=O)N(c5ccccc5C(F)(F)F)C4=O)cc3F)ccnc2cc1OCCCN1CCOCC1`: the IC50 amounted to 21.2 nM in test [1], 18400 nM in test [2], 3700 nM in the test on HT-29 and 2300 nM in test [4].
The like results for `COc1cc(N2C(=O)NC(=O)/C(=C\Nc3ccc(Oc4ccnc5cc(OCCCN6CCOCC6)c(OC)cc45)c(F)c3)C2=O)c(OC)cc1Cl` were, in that order, 32.8 nM, 2400 nM, 1300 nM and 540 nM.
The like results for `COc1cc2c(Oc3ccc(N/C=C4\C(=O)NC(=O)N(c5ccccc5)C4=O)cc3F)ccnc2cc1OCCCN1CCN(C)CC1` were, in that order, 3.29 nM, 520 nM, 190 nM and 290 nM.
With `COc1cc2c(Oc3ccc(N/C=C4\C(=O)NC(=O)N(c5ccc(C)cc5)C4=O)cc3F)ccnc2cc1OCCCN1CCN(C)CC1`, the IC50 in test [1] stood at 2.68 nM; in test [2], 160 nM; in test [3], 3200 nM; with A549, 430 nM; in the test on HT-29 it was 490 nM; in test [4], 70 nM.
For the molecule `COc1cc2c(Oc3ccc(N/C=C4\C(=O)NC(=O)N(c5c(C)cccc5C)C4=O)cc3F)ccnc2cc1OCCCN1CCN(C)CC1`, the IC50 turned out to be 3.26 nM in test [1], 450 nM in test [2], 260 nM in the test with HT-29 and 170 nM in test [4].
Consider `COc1cc2c(Oc3ccc(N/C=C4\C(=O)NC(=O)N(c5ccc(F)cc5)C4=O)cc3F)ccnc2cc1OCCCN1CCN(C)CC1`, for which the IC50 worked out at 3.15 nM in test [1]; 120 nM in test [2]; 510 nM in the test with A549; 310 nM with HT-29; 120 nM in test [4].
With `COc1cc2c(Oc3ccc(N/C=C4\C(=O)NC(=O)N(c5ccc(F)cc5F)C4=O)cc3F)ccnc2cc1OCCCN1CCN(C)CC1`, the IC50 was determined as 8.35 nM in test [1]; 510 nM in test [2]; 1600 nM in test [3]; 380 nM in the test with A549; 1500 nM with HT-29; 1170 nM in test [4].
Consider `COc1cc2c(Oc3ccc(N/C=C4\C(=O)NC(=O)N(c5ccc(F)c(Cl)c5)C4=O)cc3F)ccnc2cc1OCCCN1CCN(C)CC1`, for which the IC50 in test [1] turned out to be 3.15 nM; in test [2], 66 nM; in test [3] it was 750 nM; with A549, 310 nM; in the test on HT-29, 150 nM; in test [4], 76 nM.
Regarding `COc1cc2c(Oc3ccc(N/C=C4\C(=O)NC(=O)N(c5ccccc5C(F)(F)F)C4=O)cc3F)ccnc2cc1OCCCN1CCN(C)CC1`, the IC50 was 8.14 nM in test [1], 3500 nM in test [2], 7300 nM in the test on HT-29 and 4200 nM in test [4].
Taken in the same sequence, the figures for `COc1cc(N2C(=O)NC(=O)/C(=C\Nc3ccc(Oc4ccnc5cc(OCCCN6CCN(C)CC6)c(OC)cc45)c(F)c3)C2=O)c(OC)cc1Cl` were 24.7 nM, 480 nM, 7700 nM and 1800 nM.
Taken in the same sequence, the figures for `COc1cc2c(Oc3ccc(N/C=C4\C(=O)NC(=O)N(c5ccc(F)cc5)C4=O)cc3F)ccnc2cc1OCCCN1CCCCC1` were 3.64 nM, 480 nM, 140 nM and 160 nM.
For the molecule `COc1cc2c(Oc3ccc(N/C=C4\C(=O)NC(=O)N(c5ccc(F)cc5F)C4=O)cc3F)ccnc2cc1OCCCN1CCCCC1`, the half-inhibitory concentration (IC50) in test [1] turned out to be 9.27 nM; in test [2], 3900 nM; with HT-29, 420 nM; in test [4], 1100 nM.
Take `COc1cc2c(Oc3ccc(N/C=C4\C(=O)NC(=O)N(c5ccccc5C(F)(F)F)C4=O)cc3F)ccnc2cc1OCCCN1CCCCC1`: the IC50 in test [1] came to 18.5 nM; in test [2], 100 nM; in the test on HT-29, 1300 nM; in test [4], 930 nM.
Taken in the same sequence, the figures for `COc1cc(N2C(=O)NC(=O)/C(=C\Nc3ccc(Oc4ccnc5cc(OCCCN6CCCCC6)c(OC)cc45)c(F)c3)C2=O)c(OC)cc1Cl` were 27.9 nM, 1970 nM, 2600 nM and 1200 nM.
Taken in the same sequence, the figures for `COc1cc2c(Oc3ccc(N/C=C4\C(=O)NC(=O)N(c5c(C)cccc5C)C4=O)cc3F)ccnc2cc1OCCCN1CCC(C)CC1` were 2.83 nM, 130 nM, 120 nM and 150 nM.
The like results for `COc1cc2c(Oc3ccc(N/C=C4\C(=O)NC(=O)N(c5ccc(F)cc5F)C4=O)cc3F)ccnc2cc1OCCCN1CCC(C)CC1` were, in that order, 16 nM, 460 nM, 5100 nM and 260 nM.
With `COc1cc2c(Oc3ccc(N/C=C4\C(=O)NC(=O)N(c5ccc(F)c(Cl)c5)C4=O)cc3F)ccnc2cc1OCCCN1CCC(C)CC1`, the IC50 in test [1] was found to be 4.82 nM; in test [2] it was 65 nM; in the test on HT-29 it was 150 nM; in test [4], 87 nM.
On to `COc1cc2c(Oc3ccc(N/C=C4\C(=O)NC(=O)N(c5ccccc5C(F)(F)F)C4=O)cc3F)ccnc2cc1OCCCN1CCC(C)CC1`, for which the 50% inhibitory concentration (IC50) in test [1] was 18.3 nM; in test [2] it was 310 nM; in the test with HT-29, 600 nM; in test [4], 380 nM.
`COc1cc(N2C(=O)NC(=O)/C(=C\Nc3ccc(Oc4ccnc5cc(OCCCN6CCC(C)CC6)c(OC)cc45)c(F)c3)C2=O)c(OC)cc1Cl`: the half-inhibitory concentration (IC50) in test [1] amounted to 19.2 nM; in test [2], 460 nM; in test [3], 3400 nM; in the test on A549, 640 nM; in the test on HT-29, 630 nM; in test [4] it was 570 nM.
Turning to `COc1cc2c(Oc3ccc(N/C=C4\C(=O)NC(=O)N(c5ccccc5)C4=O)cc3F)ccnc2cc1OCCCN1CCCC1`, the IC50 amounted to 3.36 nM in test [1], 210 nM in test [2], 200 nM in the test on HT-29 and 290 nM in test [4].
For `COc1cc2c(Oc3ccc(N/C=C4\C(=O)NC(=O)N(c5c(C)cccc5C)C4=O)cc3F)ccnc2cc1OCCCN1CCCC1`, the IC50 was determined as 2.35 nM in test [1]; 900 nM in test [2]; 1240 nM in test [3]; 230 nM with A549; 120 nM in the test on HT-29; 160 nM in test [4].
For `COc1cc2c(Oc3ccc(N/C=C4\C(=O)NC(=O)N(c5ccc(F)cc5)C4=O)cc3F)ccnc2cc1OCCCN1CCCC1`, the IC50 in test [1] was 2.68 nM; in test [2] it was 1200 nM; in the test on HT-29, 490 nM; in test [4] it was 620 nM.
Taken in the same sequence, the figures for `COc1cc2c(Oc3ccc(N/C=C4\C(=O)NC(=O)N(c5ccc(F)cc5F)C4=O)cc3F)ccnc2cc1OCCCN1CCCC1` were 12.4 nM, 2800 nM, 710 nM and 240 nM.
